Data on four compounds can be found in ChEMBL document CHEMBL1143386, “Prodrugs of perzinfotel with improved oral bioavailability” (J Med Chem, 2009).

Activity calls are given as the source filed them. Bounds are passed on as bounds.

A short description of series [1]: Half life in Sprague-Dawley rat at 30 mg/kg, po. Type of series: ADME, organism-based. Conditions: in vivo. Set-up: dose 30 mg/kg, route oral. In outline: (§1)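 Male Sprague-Dawley rats fasted about 16 h, then dosed by oral gavage at 30 mg/kg as a suspension in 2% Tween-80/0.5% methylcellulose in water. Plasma sampled at 0–6 h (n = 2–3 per time point) and stabilized with acetic acid and KF. Samples acidified, extracted into n-butanol, and analysed by LC-MS.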

A short description of series [2]: Tmax in Sprague-Dawley rat at 30 mg/kg, po. Type of series: ADME, organism-based. On the set-up: dose 30 mg/kg, route oral. The settings on record: in vivo. In outline: as §1
The subject of series [3] is Brain. The experiment in a line: Biodistribution in Sprague-Dawley rat brain at 30 mg/kg, po after 0.167 hrs. Type of series: ADME, organism-based. Conditions: in vivo. On the set-up: dose 30 mg/kg, route oral. In outline:
(§2)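 Male Sprague-Dawley rats given [14C]-labelled compound by oral gavage (parent at 30 mg/kg, prodrug at 10 mg/kg). Blood, plasma and brain taken at 0.167, 0.5, 1, 4, 8 and 24 h (n = 3 rats/time point). Total radioactivity measured in each matrix. Metabolite profiles from HPLC with in-line radioactivity detection.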

Series [4] relates to Plasma. The experiment in a line: Biodistribution in Sprague-Dawley rat plasma at 10 mg/kg, po after 0.167 hrs. The settings on record: in vivo.
Series [5] can be described thus: AUC (0 to 4 hrs) in Sprague-Dawley rat at 30 mg/kg, po. Type of series: ADME, organism-based. Conditions: plasma. Set-up: time < 4 hr, dose 30 mg/kg, route oral. In outline: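 Male Sprague-Dawley rats given a single oral gavage dose, suspended in 2% Tween-80/0.5% methylcellulose in sterile water at 1 mL/kg. Plasma sampled at 0, 0.25, 0.5, 1, 2, 4 and 6 h; n = 2 at 0, 2, 4, 6 h and n = 3 at 0.25, 0.5, 1 h. Samples were stabilized with acetic acid/KF, acidified, extracted into n-butanol and quantified by LC/MS.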

In series [6] the test system is Blood. Nature of the series: Biodistribution in Sprague-Dawley rat blood at 10 mg/kg, po after 0.167 hrs. The settings on record: in vivo.
Series [7] in a line: AUC (0 to last) in Sprague-Dawley rat at 30 mg/kg, po. The settings on record: plasma.
The species entered for series [8] is Rattus norvegicus. The experiment in a line: Displacement of [3H]kainic acid from kainate receptor in rat frontal cortex at 100 uM. Type of series: tissue-based. In outline:
(§3)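 Inhibition of radioligand binding at 100 µM. [3H]glycine with rat whole-brain membranes, [3H]kainate with rat frontal cortex membranes, and [3H]AMPA with rat forebrain membranes.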
For orientation: Displacement assays read how much labelled ligand stays bound in the presence of the test substance.

The species entered for series [9] is Rattus norvegicus. The experiment in a line: Displacement of [3H]AMPA from AMPA receptor in rat forebrain membrane at 100 uM. It is filed as cell membranes. In outline: as §3
Series [10] deals with Rattus norvegicus. Nature of the series: Antinociceptive activity in Sprague-Dawley rat assessed as reversal of PGE2-induced thermal hypersensitivity at 100 mg/kg after 0.5 hrs. Type of series: functional, organism-based. Set-up: dose 100 mg/kg. In outline:
(§4)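 Male Sprague-Dawley rats (200-250 g) fasted ~16 h and dosed orally in 2% Tween-80/0.5% methylcellulose (1 mL/kg) 0.5-48 h before intradermal PGE2 (0.1 mg in 50 µL). Tail-withdrawal latency was read 30 min later in water at 34-58 °C, with a 20 s cutoff. T10 from each rat's temperature-effect curve; within-subjects repeated-measures ANOVA, p < 0.05.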

The target of series [11] is T1, Glycine receptor subunit alpha-1 (Rattus norvegicus) (UniProt P07727).
T1 sequence (whole entry): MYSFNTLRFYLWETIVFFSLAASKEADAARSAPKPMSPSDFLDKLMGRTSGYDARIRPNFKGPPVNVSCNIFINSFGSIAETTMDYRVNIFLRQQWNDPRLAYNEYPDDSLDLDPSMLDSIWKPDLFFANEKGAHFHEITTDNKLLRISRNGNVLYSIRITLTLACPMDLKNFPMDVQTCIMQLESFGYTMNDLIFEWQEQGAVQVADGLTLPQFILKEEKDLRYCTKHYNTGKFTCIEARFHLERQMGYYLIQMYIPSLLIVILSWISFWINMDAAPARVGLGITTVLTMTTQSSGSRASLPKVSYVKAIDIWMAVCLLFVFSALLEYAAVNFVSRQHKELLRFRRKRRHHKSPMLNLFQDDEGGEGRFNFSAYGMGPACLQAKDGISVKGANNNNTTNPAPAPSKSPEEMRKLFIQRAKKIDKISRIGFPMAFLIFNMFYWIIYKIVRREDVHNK
Nature of the series: Displacement of [3H]glycine from rat brain strychnine sensitive glycine receptor at 100 uM. In outline: as §3

For series [12], the system named is Brain. The experiment in a line: Biodistribution in Sprague-Dawley rat brain at 30 mg/kg, po after 0.5 hrs. Type of series: ADME, organism-based. Set-up: dose 30 mg/kg, route oral. Conditions: in vivo. In outline: as §2
Series [13] has as its system Blood. The experiment in a line: Biodistribution in Sprague-Dawley rat blood at 30 mg/kg, po after 0.5 hrs. It is filed as ADME, organism-based. On the set-up: dose 30 mg/kg, route oral. Conditions: in vivo. In outline:
as §2

The target of series [14] is Glutamate NMDA receptor. Nature of the series: Displacement of [3H]CGP-39653 from rat brain NMDA receptor. In outline:
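Competitive displacement of [3H]CGP-39653 at the NMDA recognition site, using rat whole-brain membranes.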

The nature of series [15]: Cmax in Sprague-Dawley rat at 30 mg/kg, po. It is filed as ADME, organism-based. On the set-up: dose 30 mg/kg, route oral. Conditions: in vivo. In outline:
as §1

The subject of series [16] is Plasma. Nature of the series: Biodistribution in Sprague-Dawley rat plasma at 30 mg/kg, po after 0.5 hrs. It is filed as ADME, organism-based. Set-up: dose 30 mg/kg, route oral. Conditions: in vivo. In outline: as §2
The species entered for series [17] is Rattus norvegicus. Nature of the series: Antinociceptive activity in Sprague-Dawley rat assessed as reversal of PGE2-induced thermal hypersensitivity after 0.5 hrs. It is filed as functional. In outline: as §4
The nature of series [18]: Chemical stability at pH 7.4 after 4 hrs. It is filed as physicochemical. The settings on record: buffer, read-out: Stability. In outline: (§5)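 Compound at 0.01 mg/mL final in a 9:1 mix of aqueous buffer (pH 1.0, 4.5, 6.6 or 7.4) or simulated gastric fluid with acetonitrile, held at 37 °C in the autosampler. Injected every 4 h over 24 h onto C8 HPLC. Percent remaining from peak area at 304 nm, corrected by internal standard; products confirmed by LC/MS (-ESI).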

The nature of series [19]: Chemical stability at pH 1 after 4 hrs. Conditions: buffer, read-out: Stability. It is filed as physicochemical. In outline:
as §5

Series [20] is described as follows: Chemical stability in simulated gastric fluid after 4 hrs. Type of series: physicochemical. The settings on record: read-out: Stability. In outline: as §5
Series [21] is described as follows: Chemical stability at pH 4.5 after 4 hrs. The settings on record: buffer, read-out: Stability. Type of series: physicochemical. In outline:
as §5

Series [22] in a line: Chemical stability at pH 6.6 after 4 hrs. It is filed as physicochemical. Conditions: buffer, read-out: Stability. In outline: as §5
Series [23] in a line: Tmax in simulated intestinal fluid assessed as formation of benzoic acid [2-(8,9-dioxo-2,6-diaza-bicyclo[5.2.0]non-1(7)-en-2-yl)-ethyl]-hydroxy-phosphinoyloxymethyl ester. Type of series: physicochemical. The settings on record: simulated gi fluid. In outline: (§6)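 Compound at a final 0.01 mg/mL in 9:1 pH 8.5 buffer or simulated intestinal fluid:acetonitrile, 37 °C. HPLC injections every 4 h over 24 h, with peak area at 304 nm corrected by internal standard and identities confirmed by LC/MS. Conversion kinetics fitted to a two-step first-order model to give rate constants, half-lives and Tmax of the hemiester.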

For series [24], the species on record is Rattus norvegicus. The experiment in a line: Half life in Sprague-Dawley rat plasma assessed as formation of perzinfotel. It is filed as ADME. In outline:
(§7)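 Dissolved at 0.05 mg/mL in rat plasma and incubated at 37 °C for 0–24 h. Samples quenched with acetonitrile and centrifuged; supernatant diluted and run on HPLC. Parent and conversion products quantified by peak area at 304 nm, corrected by internal standard, and confirmed by LC/MS. Kinetics fitted to a two-step first-order model.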

The nature of series [25]: Half life in pH 8.5 buffer assessed as formation of perzinfotel. Type of series: physicochemical. In outline:
as §6

The nature of series [26]: Tmax in pH 8.5 buffer assessed as formation of benzoic acid [2-(8,9-dioxo-2,6-diaza-bicyclo[5.2.0]non-1(7)-en-2-yl)-ethyl]-hydroxy-phosphinoyloxymethyl ester. Type of series: physicochemical. In outline: as §6
Series [27] in a line: Half life in simulated intestinal fluid assessed as formation of perzinfotel. It is filed as physicochemical. Conditions: simulated gi fluid. In outline:
as §6

The species named for series [28] is Rattus norvegicus. Nature of the series: Tmax in Sprague-Dawley rat plasma assessed as formation of benzoic acid [2-(8,9-dioxo-2,6-diaza-bicyclo[5.2.0]non-1(7)-en-2-yl)-ethyl]-hydroxy-phosphinoyloxymethyl ester. It is filed as ADME. Conditions: in vitro. In outline: as §7

As usually defined, the half-life is the time in which the quantity being followed falls by half. Low values mean rapid decline, high ones slow decline. A word on the Tmax: it is the time from dosing to the highest level. Usually AUC(0-t) stands for exposure summed from dosing to a finite time, without extrapolation to infinity. Low values mean low exposure, high ones high exposure. By IC50 is commonly meant the concentration needed to halve the response being measured. A low value points to greater potency in that assay. For orientation: Cmax means the maximum level reached in the sampled fluid or tissue. A word on the ED50: it is the midpoint of the dose-response relation. Compound `O=c1c2c(c1=O)N(CCP(=O)(O)O)CCCN2` [PERZINFOTEL] gave a half-life in series [1] of 1.3 h. Besides, the time to peak (Tmax) in series [2] was found to be 0.5 h. Also, the Drug uptake in [3] was found to be 88%; in series [4], 88%; in series [6], 88%; in series [13] it was 98%; in series [16], 98%. Also, in series [5], the area under the curve AUC(0-t) at 4 h came to 0.342 µg·h/mL. The AUC(0-last) in series [7] came to 0.342 µg·h/mL. Moreover, the Activity in [8] turned out to be 6%; in [9], 17%; in series [11], 33%; in [12] it was 98%. Also, the result in series [10] was Active. In series [14], the IC50 turned out to be 0.023 µM. Besides, the Cmax in [15] was 0.218 µg/mL. For the same compound, in series [17], the ED50 amounted to 35 mg/kg.

Consider `CC(C)OC(=O)OCOP(=O)(CCN1CCCNc2c1c(=O)c2=O)OCOC(=O)OC(C)C`, for which the remaining at 4 h in [18] was 94.1%; in [19] it was 100%; in [20], 100%; in series [21] it was 100%; in [22], 97.7%.

As for `O=C(OCOP(=O)(CCN1CCCNc2c1c(=O)c2=O)OCOC(=O)C1CCCCC1)C1CCCCC1`, the remaining at 4 h in [18] was 94.4%; in [19], 89%; in series [20], 91.6%; in series [21] it was 99.4%; in series [22], 95%.

On to `O=C(OCOP(=O)(O)CCN1CCCNc2c1c(=O)c2=O)c1ccccc1`, for which the time to peak (Tmax) in series [23] was 14.48 h; in [26] it was 9.14 h; in [28], 0.19 h. Also, the t1/2 in series [24] was 0.87 h; in series [25] it was more than 24 h; in [27], more than 24 h. In series [14], this compound gave an IC50 of 17 µM.
